Source: PubChem (several laboratories)
TRPML3 ag: human mucolipin-3 channel agonism; Q8TDD5; HEK293 TRPML3-YFP, Fluo-8 calcium fluorescence; 100% = the carbachol control signal; activation, % at 3 µM; 220,000 compounds, 0.29% hits; AID 1448;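 active = activation above its plate's cutoff, the mean activation of the plate's test wells plus 3 SD, cut at about 12% in these data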;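 also: 0% = DMSO only wells and 100% = carbachol wells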
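Test system: TRPML3-YFP stable HEK293 cells. Doses: single point at 3 µM. Incubation: dye loading 1 h 37 °C then 30 min ambient, 125 s read. Signal: Fluo-8 calcium dye fluorescence, ex 470-495, em 515-575 nm. Measure: percent activation from peak-to-basal fluorescence ratio, scaled between DMSO and carbachol.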
OXTR potentiate: potentiators of human oxytocin receptor; P30559; CHO-OTR cells, Fluo-8 calcium fluorescence, potentiator mode; 0% = oxytocin EC15, 100% = EC100; activation, % at 3 µM; 320,000 compounds, 0.061% hits; AID 2445;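 active = activation above that plate's cutoff, the mean activation of tested compounds plus 3 SD, cut at about 6.6% in these data, passing the limit was not always enough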;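 also: 100% uses oxytocin at 75 nM as the full agonist control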
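Measured by – Fluo-8 calcium dye fluorescence · Test system – human OTR in CHO cells · Dosing – one concentration, 3.0 µM compound · Controls – EC15 oxytocin alone as 0%, 75 nM oxytocin as 100% · Evaluation – normalized max/min fluorescence ratio, % activation · Timing – 6 min pre-incubation, 100 s read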
CRFR2-BP ag: CRF-BP/CRF-R2 complex agonism; activation, % at 13.2 µM; 350,000 compounds, 0.46% hits; HEK293 CRF-R2/CRF-BP, calcium dye fluorescence (FLIPR); percent of saturating CRF peptide response;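 active = activation of at least 50%, plus an integration ratio under a set limit after plate pattern correction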;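 also: plate controls were neutral control wells without compound for no effect and CRF at EC100 for full effect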
OXTR agonist: activates the human oxytocin receptor; AID 2435; activation, % at 3 µM; CHO-OTR cells, Fluo-8 calcium fluorescence; normalized: DMSO 0%, oxytocin 100%; 320,000 compounds, 0.32% hits; P30559;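 active = activation above the mean of all tested compounds plus 3 SD, cutoff set per screening run, cut at about 20% in these data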;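 also: peak over basal fluorescence ratio from a 100 s FLIPR kinetic read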
zfTRPN1 agonist: activates the zebrafish TRPN1 channel; activation, % at 3 µM; HEK293 zebrafish TRPN1-YFP, Fluo-8 calcium fluorescence; 100% = response to 87 µM carbachol; 220,000 compounds, 0.18% hits; AID 1424;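 active = activation above its plate's cutoff, the mean activation of test wells on that plate plus 3 SD, cut at about 19% in these data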;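 also: 0% = DMSO alone and 100% = 87 µM carbachol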
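Material: zebrafish TRPN1-YFP in HEK293 cells; Doses: single test compound dose, 3 µM nominal, 0.3% DMSO; Timing: dye loading 1 h at 37 °C, then 30 min room temperature; Technique: intracellular calcium fluorescence with Fluo-8; Benchmarks: high carbachol 87 µM, low DMSO alone.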
V1aR counter: counter-screen for oxytocin receptor agonists: human V1a receptor agonists | P37288 | CHO-V1R cells, Fluo-8 calcium fluorescence, agonist mode; 0% DMSO, 100% 3 nM vasopressin | activation, % at 3 µM | 320,000 compounds, 0.25% hits | AID 2797;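 active = activation above the mean activation of all tested compounds plus 3 SD, per screening run, cut at about 20% in these data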;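 also: signal is peak over basal fluorescence ratio across a 100 second FLIPR read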
Target sequence (P37288 whole entry, looked up): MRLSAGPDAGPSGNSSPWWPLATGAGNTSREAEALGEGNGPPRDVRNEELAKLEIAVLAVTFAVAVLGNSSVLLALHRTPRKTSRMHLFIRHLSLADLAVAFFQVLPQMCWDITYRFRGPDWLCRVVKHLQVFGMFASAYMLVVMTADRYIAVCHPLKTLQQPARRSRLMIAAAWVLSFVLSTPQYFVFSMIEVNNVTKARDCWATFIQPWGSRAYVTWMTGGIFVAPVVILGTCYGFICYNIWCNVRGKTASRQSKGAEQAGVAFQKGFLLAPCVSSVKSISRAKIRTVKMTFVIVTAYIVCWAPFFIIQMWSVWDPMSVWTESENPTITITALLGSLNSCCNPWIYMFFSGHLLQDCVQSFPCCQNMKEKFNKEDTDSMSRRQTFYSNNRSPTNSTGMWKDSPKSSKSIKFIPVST
TRPN1 counter: zebrafish TRPN1 agonism as TRPML3 agonist counter-screen; activation, % at 3 µM; 310 compounds, 10% hits; HEK293 zebrafish TRPN1-YFP, Fluo-8 calcium fluorescence; scaled: carbachol wells 100%, DMSO wells 0%; shares compounds with TRPML3 ag;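 active = mean activation over replicates above a set limit taken from the earlier TRPN1 channel primary screen, cut at about 19% in these data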;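 also: 100% = carbachol and 0% = 0.3% DMSO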
TRPML3 confirm: confirmation of human TRPML3 channel agonists | AID 1526 | HEK293 TRPML3-YFP, Fluo-8 calcium fluorescence; 100% set by carbachol, 0% by DMSO | 310 compounds, 80% hits | shares compounds with TRPML3 ag | activation, % at 3 µM;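 active = activation above a set limit derived from the earlier primary screen, cut at about 12% in these data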
* hit, by the source's call; · = not tested or not shown. This is a sample that favours compounds with a hit; in the whole collection about 0.83% have one here.

SMILES	TRPML3 ag	OXTR potentiate	CRFR2-BP ag	OXTR agonist	zfTRPN1 agonist	V1aR counter	others
NC(=O)c1cc([N+](=O)[O-])cc([N+](=O)[O-])c1	·	·	0	·	·	·
CCN(CC)c1ccc(/C=C2\C(=O)NC(=S)N(c3ccc(OC)cc3OC)C2=O)o1	·	-12	29	12	·	13
Cc1ccccc1N1C(=O)NC(=O)/C(=C\c2ccc3c(c2)CCCN3Cc2ccccc2)C1=O	0	-5	58*	-2	-2	-1
CCOC(=O)C(O)(c1ccc(NC(=S)NC(=O)c2ccc(Cl)cc2Cl)cc1)C(F)(F)F (configuration not stated)	7	-15	148*	51*	16	34*
Cc1cc(C)n(-c2ccc(NN=C(C#N)C#N)cc2)n1	18*	-19	53*	19	32*	18
CC(=O)OCC[N+](C)(C)C	100*	0	26	0	75*	2
Cc1cc(C)cc(N2C(=O)/C(=C\c3ccc(N4CCN(C)CC4)o3)C(=O)NC2=S)c1	2	-11	57*	6	5	3
COc1ccc(N2C(=O)NC(=O)/C(=C\c3cn(C)c4ccccc34)C2=O)cc1	·	-4	120*	0	·	2
CCOc1ccc(-n2c(O)c(C=Nc3ccc(N(CC)CC)cc3)c(=O)[nH]c2=O)cc1	1	-6	102*	1	1	1
CC1=NCCc2c1[nH]c1cc(O)ccc21	·	-12	220*	43*	·	30*
CCN(CC)c1ccc(/C=C2\C(=O)NC(=S)N(C)C2=O)o1	3	-4	58*	22*	14	23*
FC(F)(F)c1cccc(NC2=NCCS2)c1	·	·	0	·	·	·
CCOC(=O)c1c(N)n(Cc2ccco2)c2nc3ccccc3nc12	15*	-2	13	1	4	1	TRPN1 counter=4;TRPML3 confirm=2
CCN1/C(=C\C=C\C2=[N+](CC)c3ccccc3C2(C)C)C(C)(C)c2ccccc21	158*	-24	260*	443*	317*	459*
CC(C)(C)c1cc([N+](=O)[O-])cc(C(C)(C)C)c1O	11	-11	68*	4	17	5
COc1ccc(OC(=O)N(C)C[C@@H]2OCc3cnnn3CCCC(=O)N([C@H](C)CO)C[C@H]2C)cc1	·	·	3	·	·	·
C=CCn1c(O)c(/C=C/C=Nc2ccccc2)c(=O)[nH]c1=O	2	-3	31	4	0	4
COC(=O)C1=C(c2ccccc2)C[C@@H]2CC[C@H]1N2C(=O)NCc1ccc(C(F)(F)F)cc1	·	-8	1	-1	·	0
CC12CCC(=O)C=C1CC(N1CC1)C1C2CCC2(C)C(O)CCC12 (configuration not stated)	·	·	2	·	·	·
CCCCC1(CCCC)C(=O)NC(=Nc2cccc(C)c2)NC1=O	4	-20	89*	6	12	6
N#CC(C#N)=NNc1ccc(-n2ccc(C(F)(F)F)n2)cc1	23*	-21	53*	24*	27*	14
CN1C(=O)C(=Cc2ccc(N3CCCCC3)o2)C(=O)N(C)C1=S	4	-1	133*	8	5	8
O=c1[nH]c(=O)n(-c2ccccc2)c(O)c1/C=C/C=Nc1ccccc1	3	-8	28	16	5	13
Cc1[nH]nc2ccc(-c3cncc(OC[C@@H](N)Cc4c[nH]c5ccccc45)c3)cc12	·	·	10	·	·	·
Nc1c(Br)cc2c3c(cccc13)-c1ccccc1-2	·	·	34	·	·	·
SMILES	TRPML3 ag	OXTR potentiate	CRFR2-BP ag	OXTR agonist	zfTRPN1 agonist	V1aR counter	others
COC(=O)C1=C(c2ccc(-c3ccccc3)c(F)c2)C[C@@H]2CC[C@H]1N2C(=O)NCCc1ccccc1	·	-7	0	0	·	1
O=C1NC(=O)N(c2ccccc2F)C(=O)/C1=C/c1ccc(Sc2nc3ccccc3[nH]2)o1	46*	-12	24	39*	43*	28*
CCC1(NS(=O)(=O)c2ccc(N)cc2)C(=O)N(C)C(=O)N(C)C1=O	·	·	1	·	·	·
O=C([O-])c1ccc(-[n+]2c(-c3ccccc3)cc(-c3ccccc3)cc2-c2ccccc2)cc1	·	-7	-1	0	·	1
CCN(CC)c1ccc(N=Cc2c(O)n(-c3ccccc3)c(=O)[nH]c2=O)cc1	0	-8	10	0	1	0
Nc1c2c(nc3ccccc13)CCN(Cc1ccccc1)C2	·	-5	69*	3	·	1
O=[N+]([O-])/C=C/c1c(Cl)cccc1Cl	·	·	11	·	·	·
Cc1ccc(-n2c(O)c(/C=C/C=Nc3ccccc3)c(=O)[nH]c2=O)cc1	2	-7	53*	8	2	6
CC1CCCN(c2ccc(C(=O)N3CCC4(CC3)OCCO4)cc2[N+](=O)[O-])C1 (configuration not stated)	0	-5	-2	0	-1	1
O=C(O)C(O)(c1ccc(Cl)cc1)C1(O)CCCC1 (configuration not stated)	·	·	4	·	·	·
N#CC(C#N)=Cc1ccc(N2CCOCC2)cc1	1	-4	4	0	4	2
COC(=O)C1=C(c2ccc(Cl)c(C(F)(F)F)c2)C[C@@H]2CC[C@H]1N2C(=O)N1CCC(C)CC1	·	-7	2	-2	·	-1
CN[C@@H]1C[C@@H](c2ccc(Cl)c(Cl)c2)c2ccccc21	5	-4	·	28*	5	16
CCOc1cccc(CNCCc2c(C)[nH]c3ccc(OC(F)(F)F)cc23)c1O	·	-10	2	39*	·	29*
COC(=O)C1=C(c2ccc(OCc3ccccc3)c(F)c2)C[C@@H]2CC[C@H]1N2C	·	·	-1	·	·	·
